From ChEMBL document CHEMBL4038284, “Synthesis of novel quinoline-based 4,5-dihydro-1H-pyrazoles as potential anticancer, antifungal, antibacterial and antiprotozoal agents” (Eur J Med Chem, 2017)
Active and inactive are the calls of the source. The rule behind the calls is not given here.

Key:
[1] = test system: Cryptococcus neoformans; assay: Growth inhibition of Cryptococcus neoformans ATCC 32264 at 125 ug/ml incubated for 48 hrs under dark condition by broth microdilution method relative to control; assay type: functional; conditions: ATCC 32264, 48 h, read-out: GI
In short: (§1)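 CLSI M27-A3 broth microdilution in RPMI-1640, DMSO ≤1%. Inoculum 1-5 × 10^3 CFU/mL. Incubated 48 h at 30 °C, dark. % inhibition = 100 − (OD405 test − sterility control)/(OD405 growth control − sterility control), with growth and sterility control wells. Triplicate.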

[2] = test system: CAKI-1; assay: Growth inhibition of human Caki1 cells at 10 uM incubated for 48 hrs by sulforhodamine B assay; assay type: functional, cell-based
In short: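 NCI 60-cell-line screen at a single 10 µM dose. Cells in RPMI-1640 with 5% FBS and 2 mM L-glutamine, pre-incubated 24 h, then treated for 48 h at 37 °C. TCA fixation, sulforhodamine B staining, absorbance at 515 nm. Percentage growth calculated against time-zero and untreated controls.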

[3] = test system: LOX IMVI; assay: Growth inhibition of human LOXIMVI cells at 10 uM incubated for 48 hrs by sulforhodamine B assay; assay type: functional, cell-based
In short: (§2)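 NCI 60-line panel, single 10 μM dose. Cells were grown in RPMI-1640 with 5% FBS and 2 mM L-glutamine and pre-incubated 24 h before compound addition (DMSO stock). Exposure was 48 h at 37 °C, 5% CO2. Cells were fixed with cold TCA (10% final), stained with 0.4% SRB, bound dye dissolved in 10 mM Tris base, A515 read. Growth was taken relative to time-zero and untreated control plates.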

[4] = test system: Candida albicans; assay: Growth inhibition of Candida albicans ATCC 10231 at 125 ug/ml incubated for 48 hrs under dark condition by broth microdilution method relative to control; assay type: functional; conditions: ATCC 10231, 48 h, read-out: GI; in short: as §1
[5] = test system: NCI-H322M; assay: Growth inhibition of human NCI-H322M cells at 10 uM incubated for 48 hrs by sulforhodamine B assay; assay type: functional, cell-based; in short: as §2
[6] = test system: SF-268; assay: Growth inhibition of human SF268 cells at 10 uM incubated for 48 hrs by sulforhodamine B assay; assay type: functional, cell-based; in short: as §2
[7] = test system: Staphylococcus aureus; assay: Antibacterial activity against methicillin-resistant Staphylococcus aureus ATCC 43300 after 24 hrs by resazurin dye based microdilution assay; assay type: functional; conditions: ATCC 43300, 24 h
In short: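 Broth microdilution in Mueller Hinton broth, inoculum 5 × 10^5 – 8 × 10^5. Compound stocks diluted in MHB with 5% DMSO and 0.1% Tween 80. Incubation 24 h at 35-37 °C. MIC is the lowest concentration with visible growth inhibition and/or by resazurin (1 mg/mL) read-out. Gentamicin as control. Run in duplicate, replicated at least three times.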

SMILES | inhibition of growth at 125 µg/mL [1] [%] | growth inhibition (GI) [2] | growth inhibition (GI) [3] | inhibition of growth at 125 µg/mL [4] [%] | growth inhibition (GI) [5] | growth inhibition (GI) [6] | MIC [7] [µg/mL]
COc1ccc(C2=NN(c3ccc(Cl)cc3)C(c3cccc(Nc4ccnc5cc(Cl)ccc45)c3)C2)cc1 (stereo not given) | 26.7 | inactive | inactive | 1.92 | inactive | inactive | > 1000
Clc1ccc(C2=NN(c3ccc(Cl)cc3)C(c3cccc(Nc4ccnc5cc(Cl)ccc45)c3)C2)cc1 (stereo not given) | 46 | inactive | inactive | 19.9 | inactive | inactive | > 1000
Clc1ccc(C2=NN(c3ccccc3)C(c3cccc(Nc4ccnc5cc(Cl)ccc45)c3)C2)cc1 (stereo not given) | 14.6 | inactive | inactive | 8.35 | inactive | inactive | > 1000
Clc1ccc(C2=NN(c3cc(Cl)cc(Cl)c3)C(c3cccc(Nc4ccnc5cc(Cl)ccc45)c3)C2)cc1 (stereo not given) | 4.65 | inactive | inactive | 31.5 | inactive | inactive | > 1000
COc1ccc(C2=NN(c3ccccc3)C(c3cccc(Nc4ccnc5cc(Cl)ccc45)c3)C2)cc1 (stereo not given) | 16.9 | inactive | inactive | 19.8 | inactive | inactive | > 1000
